Measured values as given in ChEMBL document CHEMBL1125206, “Modification of the enkephalin "message" with an artificial polycationic C-terminus” (J Med Chem, 1991).
Starred links: 1 amine or outer side, 2 acyl side, 3 side chain; linkers in the order of their positions; H or OH if unused. Residues, ends and D or L forms follow the SMILES beside them. Ethylenediamine = C(CN[*:2])N[*:1]; GABA = NCCCC(=O)O

Legend:
[1] = molecular target: Mu-type opioid receptor (Cavia porcellus, UniProt P97266); test: The compound was tested for binding activity towards opioid receptor mu in guinea pig brain membranes.; format: cell membranes
Chain of Mu-type opioid receptor (P97266 whole entry): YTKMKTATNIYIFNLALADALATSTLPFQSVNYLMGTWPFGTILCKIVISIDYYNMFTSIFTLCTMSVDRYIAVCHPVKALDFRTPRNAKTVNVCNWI
How it was run: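 Competitive radioligand binding used male Hartley guinea pig brain membranes at 25 °C in 100 mM NaCl, with 0.5 nM [³H]naloxone (final) for μ sites. Compounds were tested as HCl salts. Data come from single duplicate experiments or are mean ± SEM of three experiments run in duplicate.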

[2] = molecular target: Kappa-type opioid receptor (Cavia porcellus, UniProt P41144); test: The compound was tested for binding activity towards opioid receptor kappa in guinea pig brain membranes.; format: cell membranes
Chain of Kappa-type opioid receptor (P41144 whole entry): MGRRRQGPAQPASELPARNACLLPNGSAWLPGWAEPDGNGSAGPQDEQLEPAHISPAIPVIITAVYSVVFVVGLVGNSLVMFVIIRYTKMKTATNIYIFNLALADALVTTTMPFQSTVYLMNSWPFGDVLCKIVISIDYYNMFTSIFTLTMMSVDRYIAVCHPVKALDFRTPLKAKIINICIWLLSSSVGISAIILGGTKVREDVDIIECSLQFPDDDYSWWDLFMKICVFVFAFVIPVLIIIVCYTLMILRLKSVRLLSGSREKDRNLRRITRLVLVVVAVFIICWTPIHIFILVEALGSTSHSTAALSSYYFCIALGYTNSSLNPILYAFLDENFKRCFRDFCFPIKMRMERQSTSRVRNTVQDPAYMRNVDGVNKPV
How it was run: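 Guinea pig brain membranes (male Hartley) in competitive radioligand displacement at 25 °C with 100 mM NaCl. κ sites were labelled with 1 nM (-)-[³H]EKC (final), with 500 nM DADLE and 20 nM sufentanil masking other sites. Compounds were tested as HCl salts. Values are single experiments in duplicate or mean ± SEM of three experiments in duplicate.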

[3] = species on record: Cavia porcellus; test: The compound was tested for inhibition of electrically evoked contractions in guinea pig ileum with bestatin at 10e-6 M conc.; format: functional
How it was run: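 Guinea pig ileum, electrically stimulated. Compound at 10⁻⁶ M final concentration, scored as inhibition of evoked contractions. Tissues were qualified with a morphine response at 10⁻⁷ M. Values are the average of two or three experiments. Compounds tested as HCl salts.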

[4] = species on record: Cavia porcellus; test: Inhibition of electrically evoked contractions in guinea pig ileum at 10e-6 M conc. with cocktail comprised of 10 uM bestatin, 10 uM captopril, 0.3 uM thiophan, and 10 mM L-leucylleucine.; format: functional
How it was run: (§1)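 Isolated guinea pig ileum, electrically stimulated; inhibition of evoked contractions by compound (HCl salt) at 10⁻⁶ M final. Only tissues responding to 10⁻⁷ M morphine reference were used. Values are the average of two or three experiments.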

[5] = species on record: Cavia porcellus; test: Inhibition of electrically evoked contractions in guinea pig ileum at 10e-6 M with cocktail comprised of 10 uM thiophan, and 10 mM L-leucylleucine.; format: functional; how it was run: as §1
[6] = species on record: Cavia porcellus; test: The compound was tested for inhibition of electrically evoked contractions in guinea pig ileum with bestatin at 10e-6 M; format: functional; how it was run: as §1

SMILES	Ki [1]	Ki [2]	inhibition at 1 µM [3]	Inhibition [4]	Inhibition [5]	inhibition at 1 µM [6]
CC[C@H](C)[C@H](NC(=O)[C@H](CCCNC(=N)N)NC(=O)[C@H](CCCNC(=N)N)NC(=O)[C@H](CC(C)C)NC(=O)[C@H](Cc1ccccc1)NC(=O)CNC(=O)CNC(=O)[C@@H](N)Cc1ccc(O)cc1)C(=O)N[C@@H](CCCNC(=N)N)C(=O)N1CCC[C@H]1C(=O)N[C@@H](CCCCN)C(=O)N[C@@H](CC(C)C)C(=O)N[C@@H](CCCCN)C(=O)O [ANALOG OF DYNORPHIN A]	0.05 µM	0.0036 µM				
NCCCC(=O)NCCN(CCNC(=O)[C@H](Cc1ccccc1)NC(=O)CNC(=O)CNC(=O)[C@@H](N)Cc1ccc(O)cc1)C(=O)CCCN (HELM PEPTIDE1{Y.G.G.F.[NCCCC(=O)NCCN(CCN[*:1])C(=O)CCCN]}$$$$V2.0)	14.4 µM	8.75 µM	13.5%	17.5%		
NCCCC(=O)NCCNC(=O)[C@H](Cc1ccccc1)NC(=O)CNC(=O)CNC(=O)[C@@H](N)Cc1ccc(O)cc1 (H-YGGF-{Ethylenediamine-GABA})	16.5 µM	36.7 µM	29.5%	28.5%		
NCCCC(=O)NCCN(CCNC(=O)CCCN)C(=O)CCCN			0%		0%	
NCCCC(=O)NCCN(CCN(CCNC(=O)[C@H](Cc1ccccc1)NC(=O)CNC(=O)CNC(=O)[C@@H](N)Cc1ccc(O)cc1)C(=O)CCCN)C(=O)CCCN (HELM PEPTIDE1{Y.G.G.F.[NCCCC(=O)NCCN(CCN(CCN[*:1])C(=O)CCCN)C(=O)CCCN]}$$$$V2.0)	6.76 µM	3.73 µM			9%	
NCCCC(=O)NCCCN(CCCNC(=O)[C@H](Cc1ccccc1)NC(=O)CNC(=O)CNC(=O)[C@@H](N)Cc1ccc(O)cc1)C(=O)CCCN (HELM PEPTIDE1{Y.G.G.F.[NCCCC(=O)NCCCN(CCCN[*:1])C(=O)CCCN]}$$$$V2.0)	7.3 µM	5.51 µM			12.5%	13%
